# The list is not random: actives were taken first. Their share in the collection is about 3.1%.
# HKDC1 inh – HKDC1 hexokinase inhibitors, primary screen, biochemical, fluorescence, uHTS | Q2TB90 | recombinant HKDC1, G6PDH/diaphorase resazurin coupled fluorescence | inhibition, % at 20 µM | 0.16% of 340,000 active;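 active means inhibition above about 35% when tested at 20 µM, limit read from the data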
# Target sequence (Q2TB90 whole entry, looked up): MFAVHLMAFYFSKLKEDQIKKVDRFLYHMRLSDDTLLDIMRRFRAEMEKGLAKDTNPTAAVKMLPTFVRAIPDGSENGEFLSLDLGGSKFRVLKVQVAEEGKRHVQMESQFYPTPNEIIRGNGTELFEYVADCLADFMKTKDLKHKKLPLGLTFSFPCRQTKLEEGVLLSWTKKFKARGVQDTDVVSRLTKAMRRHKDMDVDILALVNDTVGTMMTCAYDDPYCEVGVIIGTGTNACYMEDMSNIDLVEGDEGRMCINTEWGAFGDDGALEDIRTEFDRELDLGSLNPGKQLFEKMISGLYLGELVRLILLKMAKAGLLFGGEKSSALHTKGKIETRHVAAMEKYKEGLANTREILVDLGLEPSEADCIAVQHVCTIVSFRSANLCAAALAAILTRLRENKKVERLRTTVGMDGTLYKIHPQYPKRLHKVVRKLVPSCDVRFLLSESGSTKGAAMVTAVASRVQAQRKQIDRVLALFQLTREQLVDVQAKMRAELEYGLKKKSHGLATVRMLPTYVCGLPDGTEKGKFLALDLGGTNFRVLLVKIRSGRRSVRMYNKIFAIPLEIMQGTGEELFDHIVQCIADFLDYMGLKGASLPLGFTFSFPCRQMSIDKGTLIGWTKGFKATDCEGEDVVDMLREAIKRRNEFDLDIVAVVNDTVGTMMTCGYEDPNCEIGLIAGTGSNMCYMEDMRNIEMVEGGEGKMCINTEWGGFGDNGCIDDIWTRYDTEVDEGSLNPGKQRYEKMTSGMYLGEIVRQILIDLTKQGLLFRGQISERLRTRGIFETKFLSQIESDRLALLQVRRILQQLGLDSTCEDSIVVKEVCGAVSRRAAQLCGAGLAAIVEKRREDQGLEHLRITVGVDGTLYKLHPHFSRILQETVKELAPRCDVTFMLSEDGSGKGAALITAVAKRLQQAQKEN
#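 System: Recombinant HKDC1 hexokinase | Amount: HKDC1 at 5 µg/mL | Reagent: Glucose with 1 mM ATP | Doses: Single 20 µM dose | Incubation: Reaction time 90 min, room temperature, protected from light | Signal: Coupled resazurin fluorescence, excitation 525 nm, emission 613 nm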
# HSF1 inh – HSF1 inhibitors in luciferase reporter cells, primary screen, cell-based, NIH3T3, luminescence; NIH3T3-HGL HSE-luciferase, MG132-induced, luminescence 8 h; hits give low values; activity change, negative = inhibition, % at 7.5 µM (by protocol); 0.77% of 300,000 active;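 active means more than half of replicate wells show activity change below -50%, luminescence cut by over half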;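 further: luciferase reports HSF-1 transcriptional activity via heat shock element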
# HSP90 refold inh – HSP90 inhibitors, primary screen, cell lysate, luminescence. AID 1789, 2009. Rabbit reticulocyte lysate, luciferase refolding luminescence, 3 h. inhibition, % at 5.6 µM. Heat shock protein HSP 90 (rabbit reticulocyte lysate; luciferase refolding). 0.91% of 290,000 active;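 active means inhibition above the screen-wide mean plus 3 SD, computed separately per campaign, cut at about 16% in these data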;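 further: inhibitors lower the luminescence because luciferase stays unfolded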
# Hsp70 activator – Hsp70 transcriptional activators, primary screen, cell-based, HeLa, Hsp70 promoter luciferase, luminescence, 10 µM; HeLa Hsp70 promoter luciferase reporter; scaled: vehicle 0, proteasome-inhibitor control 100%; activation, % at 10 µM; 0.04% of 200,000 active;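 active means activation above the mean across all tested compounds plus 3 SD, cutoff set per campaign, cut at about 5.5% in these data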
# HSF-1 act – HSF-1 activators, primary screen, NIH3T3-HGL cells, MG132 stress, luminescence, single point. NIH3T3-HGL HSF-1 luciferase reporter, 8 h; 100% = twice DMSO control signal. activation, % at 9 µM. 1.7% of 300,000 active. AID 504408, 2011;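 active means mean replicate activation of at least 50% with a set share of replicates each reaching 50%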
# TbHK1 inh – Trypanosoma brucei hexokinase 1 inhibitors, primary screen, biochemical, G6PDH-coupled NADH absorbance, MLSCN library. inhibition, % at 10 µM. recombinant TbHK1, G6PDH-coupled NADH A340. AID 1430, 2008. hexokinase 1 [Trypanosoma brucei]. 0.11% of 220,000 active;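 active means inhibition of 50% or more in the single-dose primary screen; inactive means inhibition below 50%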
# Hits are given with their value; n = inactive; u = inconclusive; x = not tested or not shown.
SMILES,HKDC1 inh,HSF1 inh,HSP90 refold inh,Hsp70 activator,HSF-1 act,TbHK1 inh
COC(=O)c1ccc(CSc2ncnc3ccccc23)o1,n,n,n,n,n,n
CC1CN(C(=O)Nc2ccc3c(c2)OCCO3)CC(C)O1 (centres undefined),n,-57.9,n,n,n,n
CN(Cc1ccccc1)C(=O)c1ccc(NC(=O)C2CCN(C(=O)OC(C)(C)C)CC2)cc1,n,x,x,x,x,x
CCS(=O)(=O)N1CCc2nc(-c3ccccc3)sc2C1,n,n,n,x,63,x
CC(OC(=O)CN1C(=O)c2ccccc2C1=O)C(=O)NC1CCCCC1C (centres undefined),n,-75,x,x,n,x
CCCCNC(=O)c1ccc(Cn2c(=S)[nH]c3c([nH]c4ccc(OC)cc43)c2=O)cc1,n,-71,n,n,n,n
Cc1ccc(C(NC(=O)NCCCN2CCOCC2)=C(Cl)Cl)cc1F,n,n,n,n,68.7,n
COc1cccc(NC(=O)CN2C(=O)c3cccnc3Oc3ccc(Cl)cc32)c1,n,n,n,x,n,x
Cc1ccc(S(=O)(=O)N2CCN(C(=O)COC(=O)/C=C/c3cccc([N+](=O)[O-])c3)CC2)c(C)c1,n,x,x,x,x,x
O=C(CN1C(=O)C(=O)N(C2CCCC2)C1=O)Nc1ccc([N+](=O)[O-])cc1,n,x,x,x,x,x
C/C(=N\Nc1nc2ccccc2[nH]1)c1ccccn1,x,n,19.1,x,n,x
Cc1cc(Sc2nnc(N)s2)c2ccccc2n1,n,n,n,x,136,n
Cc1ccc(CNC(=O)c2ccc([N+](=O)[O-])o2)cc1,n,n,n,n,60.7,n
Cc1ccn2c(C(=O)c3ccc(Cl)cc3)cnc2c1,n,n,22,n,n,n
CCc1cc2c(=O)oc(-c3ccc(Br)cc3)nc2s1,n,n,n,x,n,x
CC(=O)NC(=S)Nc1ccc(NC(=O)COc2ccc(C(C)C)cc2)cc1,n,n,n,n,n,n
CCN1CCN(c2ccc(NC(=O)c3ccc(Br)o3)cc2)CC1,n,n,n,x,56,x
Oc1ccc(/C=N/Nc2nccnc2Cl)c(O)c1,n,n,n,n,n,n
CCn1c(COc2ccc(C)cc2)nnc1SCC(=O)Nc1ccc2c(c1)OCCO2,n,-70.6,n,n,n,n
O=C(Nc1cccc(-c2nc3ccccc3s2)c1)C1=COCCO1,n,n,n,n,n,n
CC(C)=CC(=O)Nc1ccc(Cl)cc1,n,n,n,n,51,n
O=C(CCN1C(=O)/C(=C/c2ccc(F)cc2)SC1=S)NCCCn1ccnc1,n,-59,n,x,n,x
COc1cccc(/C=C/C(=O)OCC(=O)Nc2nnc(-c3ccccc3)o2)c1,n,n,x,x,n,x
O=C(Nc1ccc2[nH]ncc2c1)c1ccccc1Cl,n,-66.6,n,x,n,x
OC(COc1cccc2ccccc12)CN1CCOCC1 (centres undefined),n,x,x,x,x,x
SMILES,HKDC1 inh,HSF1 inh,HSP90 refold inh,Hsp70 activator,HSF-1 act,TbHK1 inh
COC(=O)Cn1c2ccc(Cl)cc2c2nc(C)sc21,n,n,n,x,n,n
CC(=O)Nc1ccc(/C=N/Nc2nc3ccccc3[nH]2)cc1,n,n,n,n,127.6,n
CCOc1ccc(N(CC(=O)NN=C2CCCC2)S(C)(=O)=O)cc1,n,-87,n,n,n,n
COc1ccc(NS(=O)(=O)c2c(C)cc(C)cc2C)cn1,n,n,n,x,n,x
CCOC(=O)C1=NN(C(=O)c2cccc(Br)c2)C(O)(C(C)(C)C)C1 (centres undefined),x,n,n,x,n,n
Cc1cc(NC(=O)c2ccc(NC(=O)c3cccs3)cc2)no1,n,n,n,n,n,n
COc1ccc(CC2(CO)CCN(Cc3cc4ccccc4o3)CC2)cc1,n,n,n,n,n,n
COc1ccc(C)cc1NC(=O)CSc1nnc(COc2ccccc2)n1Cc1ccco1,n,n,n,n,n,n
CNc1cc(CSc2ccc(Cl)cc2)nc(C)n1,n,n,n,n,71,n
CSc1ccccc1NC(=O)CSc1n[nH]c(C)c1[N+](=O)[O-],n,n,n,n,n,n
COc1ccc(CC(=O)OCC(=O)NC2CCCC(C)C2C)cc1 (centres undefined),n,x,x,x,x,x
CCOC(=O)c1c(C)[nH]c(C(=O)N/N=C/c2cc([N+](=O)[O-])ccc2O)c1C,n,-59,n,x,n,x
Cc1cccc(S(=O)(=O)Nc2ccc(-n3c(C)nc4ccccc4c3=O)cc2)c1,n,n,x,x,n,x
CCSc1nnc(NC(=O)c2ccccn2)s1,n,n,n,n,u,n
O=[N+]([O-])c1ccc(Nc2ccc(F)cc2)cc1,n,-80.9,n,x,n,x
O=C(/C=C/c1ccc([N+](=O)[O-])s1)N1CCCCC1,n,n,n,n,61,n
Cc1cc(SCC(=O)NCC(c2cccs2)N2CCOCC2)c(C)cc1Br (centres undefined),n,n,x,x,n,x
Cc1ccc(OCC(=O)Nc2c[nH]c(=O)[nH]c2=O)cc1C,n,-52,n,n,n,n
CC1CCC2(CC1)NC(=O)N(CC(=O)N1CCN(C(=O)c3ccco3)CC1)C2=O (centres undefined),n,x,x,x,x,x
COc1cc(NC(=O)c2ccccc2)c(OC)cc1NC(=O)CN1C(=O)NC2(CCCCC2C)C1=O (centres undefined),n,x,x,x,x,x
CCOCCCNC(=O)c1ccc(Cn2c(=S)[nH]c3c([nH]c4ccc(OC)cc43)c2=O)cc1,n,n,n,n,n,n
CCCSc1nnc2n(-c3ccccc3OC)c(=O)c3c4c(sc3n12)CCC4,n,n,n,n,58.8,n
Cc1ccc(S(=O)(=O)N(C)C)cc1NC(=O)COC(=O)/C=C/c1ccc(F)cc1,n,n,x,x,n,x
CCC1CCC(C(=O)NC(C(=O)NCCN2CCOCC2)C(C)C)CC1 (centres undefined),n,n,n,x,n,x
C=CCNC(=O)C1CC2Cn3c(nc4cc(Cl)c(Cl)cc43)C2N1C (centres undefined),n,n,x,x,n,x
SMILES,HKDC1 inh,HSF1 inh,HSP90 refold inh,Hsp70 activator,HSF-1 act,TbHK1 inh
Cc1ccc(NC(=O)C2CCCN2S(=O)(=O)c2ccc3c(c2)n(C)c(=O)c(=O)n3C)cc1C (centres undefined),n,-53,n,n,n,n
Cc1ccccc1N1CCN(C2CCCN(C(=O)c3noc4c3CCCC4)C2)CC1 (centres undefined),n,n,n,x,n,x
O=C(C1CCC(CNS(=O)(=O)c2cccc3cccnc23)CC1)N1CCCC1 (centres undefined),n,-86,n,n,n,n
O=C(/C=C/c1ccccc1Cl)Nc1ccncc1,n,n,n,n,53,n
Cc1ccc2[nH]c3c(c2c1)CC/C(=C/c1ccccc1)C3=O,n,n,n,n,62,n
CC(Cc1cccs1)NC(=O)Nc1ccccc1 (centres undefined),n,n,n,n,n,n
COc1ccc(Cl)c2c1[nH]c1nc(SCc3ccccn3)nnc12,n,n,n,n,103.4,n
Cc1cc(C(F)(F)F)n2ncc(-c3ccc(F)cc3)c2n1,n,n,n,n,n,n
